Test results reported in ChEMBL document CHEMBL2157989, “Synthesis and biological evaluation of antibody conjugates of phosphate prodrugs of cytotoxic DNA alkylators for the targeted treatment of cancer” (J Med Chem, 2012).
In brackets after ≈: the same amount, converted by molar mass.

What was measured:
[1] = Solubility of the compound in 100% buffer at pH 7 at 1.5 mg sonicated for 45 mins followed by centrifugation for 45 mins by UV/Vis spectroscopy; type: physicochemical
[2] = Solubility in DMSO at 1.5 mg sonicated for 45 mins followed by centrifugation for 45 mins by UV/Vis spectroscopy; type: physicochemical; conditions: 0.75 h
Outline: (§1)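 Solid compound (~1.5 mg) in the stated solvent was sonicated 45 min, then centrifuged at 1400g for 45 min. The supernatant concentration was read by UV/vis at 340 nm, using ε = 41500 M⁻¹ cm⁻¹ for the free phenols and 34500 M⁻¹ cm⁻¹ for the phosphate prodrugs (pH 7.0 values).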

[3] = Solubility in hexane at 1.5 mg sonicated for 45 mins followed by centrifugation for 45 mins by UV/Vis spectroscopy; type: physicochemical; conditions: 0.75 h; outline: as §1
[4] = Prodrug activation assessed as enzyme-mediated compound dephosphorylation in presence of porcine kidney alkaline phosphatase P4439 at pH 7.4 by HPLC; conditions: pig, isolated protein
[5] = Solubility in water containing 5% acetone at 1.5 mg sonicated for 45 mins followed by centrifugation for 45 mins by UV/Vis spectroscopy; type: physicochemical; conditions: 0.75 h
[6] = Prodrug activation assessed as enzyme-mediated compound dephosphorylation in presence of porcine intestine mucosa alkaline phosphatase P4002 at pH 7.4 by HPLC; conditions: pig, isolated protein
[7] = Prodrug conversion assessed as 5-(3-(Methyldisulfanyl)propanamido)-N-(2-((9aS)-4-oxo-2,4,9,9atetrahydro- 1H-benzo[e]cyclopropa[c]indole-2-carbonyl)-1H-indol- 5-yl)-1H-indole-2-carboxamide in cyclopropyl by HPLC analysis; type: physicochemical
[8] = Prodrug activation assessed as enzyme-mediated compound dephosphorylation in presence of calf intestine alkaline phosphatase P7923 at pH 7.4 by HPLC; conditions: cattle, isolated protein
[9] = Prodrug activation assessed as enzyme-mediated compound dephosphorylation in presence of rabbit intestine alkaline phosphatase P2256 at pH 7.4 by HPLC; conditions: isolated protein
COLO 205 = assay: Cytotoxicity against human COLO205 cells assessed as cell survival after 72 hrs by clonogenic assay; type: functional, cell-based; conditions: COLO 205, 72 h
Outline: (§2)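 Cells were kept in RPMI 1640 with 10% heat-inactivated FBS at 37 °C and 6% CO₂. They were plated at 1000–5000 cells/well and exposed to 0–3 nM test agent for 72 h. Medium was then replaced and colonies grew for 7–10 days in total after plating. Colonies were fixed and stained with 0.2% crystal violet in 10% formalin/PBS, then counted. Surviving fraction = colonies in treated wells / colonies in control wells; IC₅₀ was taken from this.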

[10] = Stability of the compound in 5 % DMA assessed as cyclopropyl ring formation incubated for 1 yr at room temperature at pH 7 by HPLC analysis; type: physicochemical; conditions: buffer, pH 7, 8766 h
Outline: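 Phosphate prodrug is stored for one year at room temperature in phosphate buffer containing 5% DMA at pH ~7. Conversion to the ring-closed cyclopropyl form is monitored by HPLC.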

[11] = Solubility in DMF at 1.5 mg sonicated for 45 mins followed by centrifugation for 45 mins by UV/Vis spectroscopy; type: physicochemical; conditions: 0.75 h; outline: as §1
[12] = Prodrug activation assessed as enzyme-mediated compound dephosphorylation in presence of canine intestine alkaline phosphatase P8639 at pH 7.4 by HPLC; conditions: dog, isolated protein
HL-60 = assay: Cytotoxicity against human HL60 cells assessed as cell survival after 72 hrs by clonogenic assay; type: functional, cell-based; conditions: HL-60, 72 h; outline: as §2
[13] = Solubility in dichloromethane at 1.5 mg sonicated for 45 mins followed by centrifugation for 45 mins by UV/Vis spectroscopy; type: physicochemical; conditions: 0.75 h
[14] = Prodrug conversion assessed as 1-[S]-(Chloromethyl)-5-hydroxy-3-{{5-[5-(3-methyldithiopropionyl)indol-2-yl-carbonyl amino]indole-2-yl}- carbonyl}-1,2-dihydro-3H-benz[e]indole formation in presence of bovine kidney alkaline phosphatase at pH 7.4; type: physicochemical; conditions: cattle, isolated protein
[15] = Solubility in ethyl acetate at 1.5 mg sonicated for 45 mins followed by centrifugation for 45 mins by UV/Vis spectroscopy; type: physicochemical; conditions: 0.75 h; outline: as §1
[16] = Prodrug activation assessed as enzyme-mediated compound dephosphorylation in presence of human semen prostatic acid phosphatase P1649 at pH 7.4 by HPLC; conditions: isolated protein
[17] = Solubility of the compound in 20% DMA and 80% buffer at pH 7 at 1.5 mg sonicated for 45 mins followed by centrifugation for 45 mins by UV/Vis spectroscopy; type: physicochemical
Outline: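 About 1.5 mg of compound is sonicated for 45 min in pH 7.0 buffer containing 10% or 20% DMA, then centrifuged at 1400g for 45 min. Supernatant concentration is read by UV/vis at 340 nm. ε at pH 7.0 is 41500 M⁻¹ cm⁻¹ for DC1–SR₂ compounds and 34500 M⁻¹ cm⁻¹ for phosphate prodrugs.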

[18] = Solubility in methanol at 1.5 mg sonicated for 45 mins followed by centrifugation for 45 mins by UV/Vis spectroscopy; type: physicochemical; conditions: 0.75 h; outline: as §1
Ramos = assay: Cytotoxicity against human Ramos cells assessed as cell survival after 72 hrs in presence of bovine alkaline phosphatase by clonogenic assay; type: functional, cell-based
Outline: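 Clonogenic assay: cells in RPMI 1640 with 10% heat-inactivated FBS were plated at 1000–5000 cells/well. Test agent (0–3 nM) was combined with alkaline phosphatase from bovine liver, and cells were exposed for 72 h. Colonies then grew for 7–10 days after plating and were stained with 0.2% crystal violet in 10% formalin/PBS. Surviving fraction is relative to untreated control wells.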

[19] = Prodrug activation assessed as enzyme-mediated compound dephosphorylation in presence of bovine semen prostatic acid phosphatase P3147 at pH 7.4 by HPLC; conditions: cattle, isolated protein
[20] = Prodrug activation assessed as enzyme-mediated compound dephosphorylation in presence of bovine alkaline phosphatase P8361 at pH 7.4 by HPLC; conditions: cattle, isolated protein
[21] = Solubility in DMA at 1.5 mg sonicated for 45 mins followed by centrifugation for 45 mins by UV/Vis spectroscopy; type: physicochemical; conditions: 0.75 h; outline: as §1
[22] = Prodrug activation assessed as enzyme-mediated compound dephosphorylation in presence of calf intestine mucosa alkaline phosphatase P79390 at pH 7.4 by HPLC; conditions: cattle, isolated protein
[23] = Solubility of the compound in 5% DMA and 95% buffer at pH 7 at 1.5 mg sonicated for 45 mins followed by centrifugation for 45 mins by UV/Vis spectroscopy; type: physicochemical
Outline: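 For buffers with 5% or less DMA, a 50 mM stock of compound in DMA is diluted 20–100 times into pH 7.0 buffer. It is then sonicated for 45 min and centrifuged at 1400g for 45 min. Supernatant is quantified by UV/vis at 340 nm, with ε of 41500 (DC1–SR₂ compounds) or 34500 M⁻¹ cm⁻¹ (phosphate prodrugs).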

[24] = Solubility in water containing 5% DMSO at 1.5 mg sonicated for 45 mins followed by centrifugation for 45 mins by UV/Vis spectroscopy; type: physicochemical; conditions: 0.75 h
[25] = Prodrug activation assessed as enzyme-mediated compound dephosphorylation in presence of human placenta alkaline phosphatase from P3895 at pH 7.4 by HPLC; conditions: isolated protein
[26] = Prodrug activation assessed as enzyme-mediated compound dephosphorylation in presence of bovine intestinal mucosa alkaline phosphatase P7640 at pH 7.4 by HPLC; conditions: cattle, isolated protein

Compound | solubility at 0.75 h [1] [µM] | solubility [2] | solubility [3] | Drug metabolism [4] | solubility [5] | Drug metabolism [6] | Drug metabolism [7] | Drug metabolism [8] | Drug metabolism [9] | IC50 (COLO 205) [nM] | Drug degradation [10] [%] | solubility [11] | Drug metabolism [12] | IC50 (HL-60) [nM] | solubility [13] | Drug metabolism [14] | solubility [15] | Drug metabolism [16] | solubility at 0.75 h [17] [µM] | solubility [18] | further results
CSSC(C)(C)CCC(=O)Nc1ccc2[nH]c(C(=O)Nc3ccc4[nH]c(C(=O)N5C[C@@H](CCl)c6c5cc(OP(=O)(O)O)c5ccccc65)cc4c3)cc2c1 | 19 (≈ 15.3 µg/mL) | soluble | Insoluble | Active | soluble | Active | Active | Active | Active | > 3 | 3 | soluble | Active | 1.9 | Insoluble | Active | Insoluble | Active | > 6000 | Insoluble | IC50 (Ramos): 0.09 nM; Drug metabolism [19]: Active; Drug metabolism [20]: Active; solubility [21]: soluble; Drug metabolism [22]: Active; solubility at 0.75 h [23]: 2900 µM (≈ 2340 µg/mL); solubility [24]: soluble; Drug metabolism [25]: Active; Drug metabolism [26]: Active
CSSCCC(=O)Nc1ccc2[nH]c(C(=O)Nc3ccc4[nH]c(C(=O)N5C[C@@H](CCl)c6c5cc(OP(=O)(O)O)c5ccccc65)cc4c3)cc2c1 | 19 (≈ 14.5 µg/mL) | soluble | Insoluble | Active | soluble | Active | Active | Active | Active | > 3 | 3 | soluble | Active | 1.8 | Insoluble | Active | Insoluble | Active | > 6000 | Insoluble | IC50 (Ramos): 0.08 nM; Drug metabolism [19]: Active; Drug metabolism [20]: Active; solubility [21]: soluble; Drug metabolism [22]: Active; solubility at 0.75 h [23]: 3000 µM (≈ 2290 µg/mL); solubility [24]: soluble; Drug metabolism [25]: Active; Drug metabolism [26]: Active
